Twelve compounds from ChEMBL document CHEMBL2021767, “Library-based discovery and characterization of daphnane diterpenes as potent and selective HIV inhibitors in Daphne gnidium” (J Nat Prod, 2012) can be followed below.

Data set [1] deals with Human immunodeficiency virus 1. As to the kind of experiment: Antiviral activity against multidrug-resistant HIV1 106-PR infected in HEK293T cells assessed as inhibition of viral replication after 4 days by beta-galactosidase reporter gene assay. The format is functional, organism-based. As to conditions: Human immunodeficiency virus 1, 106-PR, HEK-293T, 96 h. Summed up: (§1)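 HEK293T transfected with proviral DNA (wild-type NL4-3 CXCR4-tropic or NL-AD87 CCR5-tropic, or multiresistant 106-PR protease-inhibitor or 695-RT RT-inhibitor mutants), then co-cultured 4 days with HeLa-SxR5 reporter cells (CD4, CCR5, endogenous CXCR4, LTR-LacZ) plus test substance; DMEM/10% FBS, 37 °C, 7% CO2. β-galactosidase colorimetric read at 405 nm, normalized to plate controls; EC50 from fitted dose-response curves.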

Data set [2] concerns Human immunodeficiency virus 1. As to the kind of experiment: Resistance factor, ratio of EC50 for multidrug-resistant HIV1 106-PR infected in HEK293T cells to wildtype HIV1 infected in HEK293T cells. The format is functional, HEK-293T. Summed up: (§2)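 Resistance factor = EC50 against mutant virus (106-PR or 695-RT) divided by EC50 against wild-type; EC50s from 4-day HEK293T-transfection/HeLa-SxR5 co-culture with β-galactosidase read-out (405 nm), normalized to plate controls, curve-fitted.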

In data set [3] the test system is PBMC. As to the kind of experiment: Down-regulation of CCR5 expression in PHA- and IL-2-stimulated human PBMC membranes at 20 nM after 48 hrs by flow cytometric analysis. The format is functional, cell-based. Summed up: (§3)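 Healthy-donor PBMCs at 1 × 10^6 cells/mL in RPMI/10% FBS, activated 48 h with PHA 2.5 μg/mL and IL-2 300 IU/mL, then treated 48 h with 20 nM compound or vehicle (0.25% DMSO, 100 IU/mL IL-2). Sampled at 0, 2, 5, 24, 48 h; stained 40 min at 4 °C with FITC anti-CXCR4 or anti-CCR5, or PE anti-CD69, plus isotype controls; flow cytometry, % cells expressing each receptor.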

Data set [4] has as its system Human immunodeficiency virus 1. Description: Antiviral activity against CXCR4-tropic HIV1 NL4-3 infected in HEK293T cells assessed as inhibition of viral replication after 4 days by beta-galactosidase reporter gene assay. The data set is classed as functional, organism-based. As to conditions: Human immunodeficiency virus 1, NL4-3, HEK-293T, 96 h. Put shortly: as §1
For orientation: Reporter assays use an easily measured gene product as a stand-in for the process of interest.

A further data set has as its system HEK-293T. As to the kind of experiment: Cytotoxicity against human HEK293T cells after 4 days by Alamar blue assay. The format is cell-based. Particulars: 96 h. Summed up: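 Same culture set-up as the anti-HIV assay (HEK293T with HeLa-SxR5, DMEM/10% FBS, 37 °C, 7% CO2) but with no proviral DNA transfected; viability read with AlamarBlue after 4 days.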
A general note: Alamar Blue is a resazurin reagent that responds to reducing activity.

For data set [5], the system named is Human immunodeficiency virus 1. As to the kind of experiment: Antiviral activity against multidrug-resistant HIV1 695-RT infected in HEK293T cells assessed as inhibition of viral replication after 4 days by beta-galactosidase reporter gene assay. The format is functional, organism-based. As to conditions: Human immunodeficiency virus 1, 695-RT, HEK-293T, 96 h. Summed up:
as §1

Data set [6] deals with PBMC. As to the kind of experiment: Upregulation of CD69 expression in PHA- and IL-2-stimulated human PBMC membranes at 20 nM after 48 hrs by flow cytometric analysis. The data set is classed as functional, cell-based. Put shortly:
as §3

Data set [7] has as its system Human immunodeficiency virus 1. Description: Resistance factor, ratio of EC50 for multidrug-resistant HIV1 695-RT infected in HEK293T cells to wildtype HIV1 infected in HEK293T cells. The format is functional, HEK-293T. Summed up:
as §2

Data set [8] has as its system Human immunodeficiency virus 1. Description: Antiviral activity against wild type Human immunodeficiency virus 1 NL4-3 pseudotyped with VSV envelope infected in human HeLa-SxR5 cells assessed as inhibition of viral replication after 3 days by beta-galactosidase assay. The format is functional, organism-based. Put shortly: (§4)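 Pseudoparticles made by cotransfecting HEK293T with env-defective NL4-3 provirus plus plasmid for full-length NL4-3 Env or VSV envelope; supernatants harvested 2 days post-transfection, cleared by low-speed spin, used to transduce HeLa-SxR5 with or without compound at increasing concentrations; β-galactosidase activity measured 3 days later; means ± standard deviation.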

In data set [9] the test system is Human immunodeficiency virus 1. As to the kind of experiment: Antiviral activity against CCR5-tropic HIV1 NL-AD87 infected in HEK293T cells assessed as inhibition of viral replication after 4 days by beta-galactosidase reporter gene assay. The data set is classed as functional, organism-based. Particulars: Human immunodeficiency virus 1, NL-AD87, HEK-293T, 96 h. Put shortly:
as §1

Data set [10] deals with Human immunodeficiency virus 1. As to the kind of experiment: Antiviral activity against wild type Human immunodeficiency virus 1 NL4-3 pseudotyped with HIV envelope infected in human HeLa-SxR5 cells assessed as inhibition of viral replication after 3 days by beta-galactosidase assay. The format is functional, organism-based. Put shortly: as §4
The subject of data set [11] is PBMC. As to the kind of experiment: Down-regulation of CXCR4 expression in PHA- and IL-2-stimulated human PBMC membranes at 20 nM after 48 hrs by flow cytometric analysis. The data set is classed as functional, cell-based. Put shortly:
as §3

Data set [12] has as its system Human immunodeficiency virus 1. Description: Antiviral activity against wild type Human immunodeficiency virus 1 NL4-3 pseudotyped with HIV envelope infected in human HeLa-SxR5 cells assessed as inhibition of viral replication at 65 nM after 3 days by beta-galactosidase assay. The format is functional, organism-based. Summed up: (§5)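 HEK293T cells cotransfected with an envelope-defective NL4-3-derived provirus plus a plasmid expressing full-length NL4-3 HIV envelope. Supernatants were harvested 2 days post-transfection, spun at low speed to clear debris, and used to transduce HeLa-SxR5 reporter cells (CD4/CCR5, endogenous CXCR4, HIV-LTR-LacZ) with or without compound. β-galactosidase was read colorimetrically at 405 nm 3 days later and normalised to positive and negative control wells as percent inhibition.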

Data set [13] has as its system Human immunodeficiency virus 1. Description: Antiviral activity against wild type Human immunodeficiency virus 1 NL4-3 pseudotyped with VSV envelope infected in human HeLa-SxR5 cells assessed as inhibition of viral replication at 65 nM after 3 days by beta-galactosidase assay. The format is functional, organism-based. Put shortly:
as §4

Data set [14] relates to Human immunodeficiency virus 1. Description: Antiviral activity against wild type Human immunodeficiency virus 1 NL4-3 pseudotyped with VSV envelope infected in human HeLa-SxR5 cells assessed as inhibition of viral replication at 300 nM after 3 days by beta-galactosidase assay. The data set is classed as functional, organism-based. Put shortly: as §4
In data set [15] the test system is Human immunodeficiency virus 1. As to the kind of experiment: Antiviral activity against wild type Human immunodeficiency virus 1 NL4-3 pseudotyped with HIV envelope infected in human HeLa-SxR5 cells assessed as inhibition of viral replication at 300 nM after 3 days by beta-galactosidase assay. The format is functional, organism-based. Put shortly:
as §5

The source made the active and inactive calls. The calls are words filed in the database; no cut-off is given here.

As usually defined, the EC50 is the concentration giving half of the maximal effect. Turning to `COC(=O)N[C@H](C(=O)N[C@@H](Cc1ccccc1)[C@@H](O)CN(Cc1ccc(-c2ccccn2)cc1)NC(=O)[C@@H](NC(=O)OC)C(C)(C)C)C(C)(C)C` [ATAZANAVIR], in data set [1], the EC50 turned out to be 324 nM. Besides, the “Ratio EC50” value in [2] is 7.

`C=C(C)[C@]12C[C@@H](C)[C@@]34O[C@](c5ccccc5)(O[C@@H]1[C@@H]3[C@@H]1O[C@]1(CO)[C@@H](O)[C@]1(O)C(=O)C(C)=C[C@H]14)O2` [DAPHNETOXIN]: the EC50 in data set [1] was found to be 22 nM; in [4], 16.2 nM; in [5] it was 21 nM; in [9], 26.7 nM. Further, the “Ratio EC50” value in data set [2] and in [7] was 1 each time. The outcome in the data set on PBMC [3], with PBMC [6] and in the data set on PBMC [11] was Active. For the same compound, the Activity result with HEK-293T is given as “Non-toxic”. Also, the inhibition result in data set [8] and in [10] was “Dose-dependent effect” each time.

Consider `CC(C)CN(C[C@@H](O)[C@H](Cc1ccccc1)NC(=O)O[C@H]1CO[C@H]2OCC[C@H]21)S(=O)(=O)c1ccc(N)cc1` [DARUNAVIR], for which, in [1], the EC50 came to 13700 nM. In addition, in [2], the “Ratio EC50” value is >300.

In the case of `O=C1Nc2ccc(Cl)cc2[C@@](C#CC2CC2)(C(F)(F)F)O1` [EFAVIRENZ], the inhibition result in data set [12] and in [13] was “Active” throughout. The EC50 in data set [5] worked out at 889 nM. Besides, the “Ratio EC50” value in data set [7] stood at 222.

In the case of `C=C(C)[C@]12C[C@@H](C)[C@@]34O[C@](/C=C/C=C/CCCCC)(O[C@@H]1[C@@H]3[C@@H]1O[C@]1(CO)[C@@H](O)[C@]1(O)C(=O)C(C)=C[C@H]14)O2` [EXCOECARIA TOXIN], the EC50 was 1080 nM in data set [4] and 1570 nM in data set [9]. In the data set with HEK-293T, the Activity entry is “Non-toxic”.

Take `C=C(C)[C@@]12O[C@@]3(c4ccccc4)O[C@@H]1[C@@H]1[C@@H]4O[C@]4(CO)[C@@H](O)[C@]4(O)C(=O)C(C)=C[C@H]4[C@@]1(O3)[C@H](C)[C@H]2OC(=O)/C=C/c1ccccc1` [GNIDICIN]: the EC50 in data set [4] amounted to 8.6 nM; in data set [9], 17.6 nM. The Activity entry in the data set with HEK-293T was “Non-toxic”.

Turning to `C=C(C)C12OC3(c4ccccc4)OC1[C@@H]1[C@@H]4O[C@]4(CO)[C@@H](O)[C@]4(O)C(=O)C(C)=C[C@H]4C1(O3)[C@H](C)[C@H]2OC(=O)/C=C/C=C/C=C/CCC` (stereo not given in full) [GNIDITRIN], the EC50 in data set [4] was determined as 74 nM; in data set [9], 133 nM. Moreover, the Activity entry with HEK-293T is listed as “Non-toxic”.

Take `Nc1ccn([C@@H]2CS[C@H](CO)O2)c(=O)n1` [LAMIVUDINE]: the EC50 in data set [5] is > 20000 nM. In addition, the “Ratio EC50” value in [7] was >300.

On to `Cc1cccc(C)c1OCC(=O)N[C@@H](Cc1ccccc1)[C@@H](O)C[C@H](Cc1ccccc1)NC(=O)[C@H](C(C)C)N1CCCNC1=O` [LOPINAVIR], for which the EC50 in data set [1] is 160 nM. Also, the “Ratio EC50” value in data set [2] was 10.

In the case of `CC(C)(C)NC(=O)[C@@H]1C[C@@H]2CCCC[C@@H]2CN1C[C@@H](O)[C@H](Cc1ccccc1)NC(=O)[C@H](CC(N)=O)NC(=O)c1ccc2ccccc2n1` [SAQUINAVIR], the EC50 in [1] worked out at 12 nM. Further, the “Ratio EC50” value in data set [2] worked out at 1.

With `Cc1cn([C@H]2C[C@H](N=[N+]=[N-])[C@@H](CO)O2)c(=O)[nH]c1=O` [ZIDOVUDINE], the EC50 came out at 6 nM in [1] and 200 nM in data set [5]. Further, in data set [7], the “Ratio EC50” value is listed as 11.

Turning to enfuvirtide, in data set [14], the inhibition entry was “inactive”. Also, the inhibition result in data set [15] was “Active”.
